Laboratory results taken from ChEMBL document CHEMBL4680236, “Design, synthesis and structure-activity relationships of novel 15-membered macrolides: Quinolone/quinoline-containing sidechains tethered to the C-6 position of azithromycin acylides” (Eur J Med Chem, 2020).
Converted amounts (≈) assume the structure as drawn.

Legend:
Assay type in all cases: functional
Streptococcus pneumoniae [1] = test: Antibacterial activity against Erythromycin-susceptible Streptococcus pneumoniae ATCC 49619 assessed as reduction in microbial growth
Streptococcus pneumoniae [2] = test: Bactericidal activity against Erythromycin-susceptible Streptococcus pneumoniae ATCC 49619
Method in brief: (§1)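 Bacteria were exposed to 1- to 8-fold MIC of the sample, then transferred to fresh medium without antibacterial. After further incubation, colonies were counted. MBC was taken as the lowest concentration giving a >3 log10 reduction in colony number.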

Streptococcus pneumoniae [3] = test: Ratio of MBC to MIC against Erythromycin-susceptible Streptococcus pneumoniae ATCC 49619
Streptococcus pneumoniae [4] = test: Antibacterial activity against penicillin-susceptible Streptococcus pneumoniae PU09 harboring mef gene assessed as reduction in microbial growth
Streptococcus pneumoniae [5] = test: Bactericidal activity against penicillin-susceptible Streptococcus pneumoniae PU09 harboring mef gene
Method in brief: (§2)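 Bacteria were exposed to 1- to 8-fold their MIC of test sample, then transferred to fresh culture medium without antibacterial compound and incubated for the required time. Colonies were then counted. MBC is the lowest concentration giving a reduction in colony number of >3 Log₁₀.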

Streptococcus pneumoniae [6] = test: Ratio of MBC to MIC against penicillin-susceptible Streptococcus pneumoniae PU09
Streptococcus pneumoniae [7] = test: Antibacterial activity against MLSB-resistant Streptococcus pneumoniae 07P390 harboring ermB gene assessed as reduction in microbial growth
Streptococcus pneumoniae [8] = test: Bactericidal activity against MLSB-resistant Streptococcus pneumoniae 07P390 harboring ermB gene assessed as reduction in microbial growth; method in brief: as §2
Streptococcus pneumoniae [9] = test: Ratio of MBC to MIC against MLSB-resistant Streptococcus pneumoniae 07P390 harboring ermB
Staphylococcus aureus [10] = test: Antibacterial activity against MLSB/methicillin/ciprofloxacin-resistant Staphylococcus aureus PU32 harboring ermA gene assessed as reduction in microbial growth
Staphylococcus aureus [11] = test: Bactericidal activity against MLSB/methicillin/ciprofloxacin-resistant Staphylococcus aureus PU32 harboring ermA gene; method in brief: as §2
Staphylococcus aureus [12] = test: Ratio of MBC to MIC against MLSB/methicillin/ciprofloxacin-resistant Staphylococcus aureus PU32 harboring ermA gene
Staphylococcus aureus [13] = test: Antibacterial activity against MLSB/methicillin-resistant Staphylococcus aureus 15B196 assessed as reduction in microbial growth
Haemophilus influenzae [14] = test: Antibacterial activity against azithromycin-susceptible Haemophilus influenzae ATCC 49247 assessed as reduction in microbial growth
Haemophilus influenzae [15] = test: Bactericidal activity against azithromycin-susceptible Haemophilus influenzae ATCC 49247; method in brief: as §1
Haemophilus influenzae [16] = test: Ratio of MBC to MIC against azithromycin-susceptible Haemophilus influenzae ATCC 49247
Staphylococcus aureus [17] = test: Bactericidal activity against MLSB/methicillin-resistant Staphylococcus aureus 15B196; method in brief: as §2
Streptococcus pyogenes [18] = test: Antibacterial activity against MLSB-resistant Streptococcus pyogenes 12-206 harboring ermA gene assessed as reduction in microbial growth
Streptococcus pyogenes [19] = test: Bactericidal activity against MLSB-resistant Streptococcus pyogenes 12-206 harboring ermA gene; method in brief: as §2
Streptococcus pyogenes [20] = test: Ratio of MBC to MIC against MLSB-resistant Streptococcus pyogenes 12-206 harboring ermA gene

SMILES	MIC (Streptococcus pneumoniae [1]) [µg/mL]	MBC (Streptococcus pneumoniae [2]) [µg/mL]	Ratio (Streptococcus pneumoniae [3])	MIC (Streptococcus pneumoniae [4]) [µg/mL]	MBC (Streptococcus pneumoniae [5]) [µg/mL]	Ratio (Streptococcus pneumoniae [6])	MIC (Streptococcus pneumoniae [7]) [µg/mL]	MBC (Streptococcus pneumoniae [8]) [µg/mL]	Ratio (Streptococcus pneumoniae [9])	MIC (Staphylococcus aureus [10]) [µg/mL]	MBC (Staphylococcus aureus [11]) [µg/mL]	Ratio (Staphylococcus aureus [12])	MIC (Staphylococcus aureus [13]) [µg/mL]	MIC (Haemophilus influenzae [14]) [µg/mL]	MBC (Haemophilus influenzae [15]) [µg/mL]	Ratio (Haemophilus influenzae [16])	MBC (Staphylococcus aureus [17]) [µg/mL]	MIC (Streptococcus pyogenes [18]) [µg/mL]	MBC (Streptococcus pyogenes [19]) [µg/mL]	Ratio (Streptococcus pyogenes [20])
CC[C@H]1OC(=O)[C@H](C)[C@@H](OC(=O)Cc2ccccn2)[C@H](C)[C@@H](O[C@@H]2O[C@H](C)C[C@H](N(C)C)[C@H]2O)[C@](C)(OC(=O)CCNC/C=C/c2cnc3ccccc3c2)C[C@@H](C)CN(C)[C@H](C)[C@@H](O)[C@]1(C)O	0.125	0.25 (≈ 0.264 µM)	2	2	2 (≈ 2.11 µM)	1	1	> 8	>8	2	> 16	>8	> 256	8	16 (≈ 16.9 µM)	2				
CC[C@H]1OC(=O)[C@H](C)[C@@H](OC(=O)Cc2ccccn2)[C@H](C)[C@@H](O[C@@H]2O[C@H](C)C[C@H](N(C)C)[C@H]2O)[C@](C)(OC(=O)CCNCCC#Cc2ccc3c(c2)c(=O)c(C(N)=O)cn3CC)C[C@@H](C)CN(C)[C@H](C)[C@@H](O)[C@]1(C)O	0.12	0.5 (≈ 0.477 µM)	4	2	2 (≈ 1.91 µM)	1	256	> 256		32	> 256	>8	> 256	16	16 (≈ 15.3 µM)	1	> 256	8	> 64	>8
CC[C@H]1OC(=O)[C@H](C)[C@@H](OC(=O)Cc2ccccn2)[C@H](C)[C@@H](O[C@@H]2O[C@H](C)C[C@H](N(C)C)[C@H]2O)[C@](C)(OC(=O)CCNCCC#Cc2ccc3c(c2)c(=O)c(C(N)=O)cn3C)C[C@@H](C)CN(C)[C@H](C)[C@@H](O)[C@]1(C)O	0.25	0.5 (≈ 0.484 µM)	2	2	4 (≈ 3.87 µM)	2	256	> 256		16	> 128	>8	> 256	32	64 (≈ 61.9 µM)	2	> 256	8	> 64	>8
CC[C@H]1OC(=O)[C@H](C)[C@@H](OC(=O)Cc2ccccn2)[C@H](C)[C@@H](O[C@@H]2O[C@H](C)C[C@H](N(C)C)[C@H]2O)[C@](C)(OC(=O)CCNCCC#Cc2ccc3[nH]ccc(=O)c3c2)C[C@@H](C)CN(C)[C@H](C)[C@@H](O)[C@]1(C)O	0.25	0.25 (≈ 0.256 µM)	1	2	4 (≈ 4.1 µM)	2	256	> 256		16	> 128	>8	> 256	64	128 (≈ 131 µM)	2	> 256	2	> 16	>8
CC[C@H]1OC(=O)[C@H](C)[C@@H](OC(=O)Cc2ccccn2)[C@H](C)[C@@H](O[C@@H]2O[C@H](C)C[C@H](N(C)C)[C@H]2O)[C@](C)(OC(=O)CCNCCC#Cc2ccc3c(c2)c(=O)c(C(N)=O)cn3C2CC2)C[C@@H](C)CN(C)[C@H](C)[C@H]2OC(=O)O[C@@]21C	0.5	1 (≈ 0.921 µM)	2	4	8 (≈ 7.37 µM)	2	64	128		64	> 256	>4	128	64	128 (≈ 118 µM)	2	> 256	16	64 (≈ 59 µM)	4
CC[C@H]1OC(=O)[C@H](C)[C@@H](OC(=O)Cc2cccnc2)[C@H](C)[C@@H](O[C@@H]2O[C@H](C)C[C@H](N(C)C)[C@H]2O)[C@](C)(OC(=O)CCNCCC#Cc2ccc3c(c2)c(=O)c(C(N)=O)cn3C2CC2)C[C@@H](C)CN(C)[C@H](C)[C@H]2OC(=O)O[C@@]21C	1	2 (≈ 1.84 µM)	2	4	8 (≈ 7.37 µM)	2	64	128		64	> 256	>4	> 256	64	64 (≈ 59 µM)	1	> 256	32	64 (≈ 59 µM)	2
CC[C@H]1OC(=O)[C@H](C)[C@@H](OC(=O)Cc2ccccn2)[C@H](C)[C@@H](O[C@@H]2O[C@H](C)C[C@H](N(C)C)[C@H]2O)[C@](C)(OC(=O)CCNCCNc2cc3c(=O)c(C(=O)O)cn(C4CC4)c3cc2Cl)C[C@@H](C)CN(C)[C@H](C)[C@@H](O)[C@]1(C)O	0.25	0.25 (≈ 0.23 µM)	1	4	4 (≈ 3.68 µM)	1	1	> 8	>8	8	> 64	>8	> 256	16	32 (≈ 29.5 µM)	2				
CC[C@H]1OC(=O)[C@H](C)[C@@H](OC(=O)Cc2ccccn2)[C@H](C)[C@@H](O[C@@H]2O[C@H](C)C[C@H](N(C)C)[C@H]2O)[C@](C)(OC(=O)CCNCCC#Cc2cncc(C(N)=O)c2)C[C@@H](C)CN(C)[C@H](C)[C@@H](O)[C@]1(C)O	0.25	0.25 (≈ 0.262 µM)	1	2	4 (≈ 4.2 µM)	2	128	> 256		16	> 128	>8	> 256	64	128 (≈ 134 µM)	2	> 256	4	> 32	>8
CC[C@H]1OC(=O)[C@H](C)[C@@H](OC(=O)Cc2ccccn2)[C@H](C)[C@@H](O[C@@H]2O[C@H](C)C[C@H](N(C)C)[C@H]2O)[C@](C)(OC(=O)CCN2CCN(c3nc4c(cc3F)c(=O)c(C(N)=O)cn4CC)CC2)C[C@@H](C)CN(C)[C@H](C)[C@@H](O)[C@]1(C)O	0.5	1 (≈ 0.923 µM)	2	2	4 (≈ 3.69 µM)	2	64	128		32	> 256	>8	256	8	8 (≈ 7.38 µM)	1	> 256	16	> 128	>8
CC[C@H]1OC(=O)[C@H](C)[C@@H](OC(=O)Cc2ccccn2)[C@H](C)[C@@H](O[C@@H]2O[C@H](C)C[C@H](N(C)C)[C@H]2O)[C@](C)(OC(=O)CCNCCC#Cc2ccc3c(c2)c(=O)c(C(=O)O)cn3C2CC2)C[C@@H](C)CN(C)[C@H](C)[C@H]2OC(=O)O[C@@]21C	1	1 (≈ 0.921 µM)	1	4	8 (≈ 7.36 µM)	2	64	64		64	> 256	>4	> 256	64	128 (≈ 118 µM)	2	> 256	32	64 (≈ 58.9 µM)	2
CC[C@H]1OC(=O)[C@H](C)[C@@H](OC(=O)Cc2ccccn2)[C@H](C)[C@@H](O[C@@H]2O[C@H](C)C[C@H](N(C)C)[C@H]2O)[C@](C)(OC(=O)CCNCCCc2cnc3ccccc3c2)C[C@@H](C)CN(C)[C@H](C)[C@@H](O)[C@]1(C)O	0.062	0.062 (≈ 0.0652 µM)	1	2	4 (≈ 4.21 µM)	2	2	16	8	4	32 (≈ 33.7 µM)	8	> 256	16	16 (≈ 16.8 µM)	1				
